Converted amounts (≈) assume the structure as drawn.
Key:
[1] = system: Mus musculus; test: Anxiolytic activity in po dosed mouse measured after 60 mins post dose by black/white box test; assay type: functional; settings: Mus musculus, po, 1 h; read-out: ED50
Procedure, shortened: (§1)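 Mice dosed orally 60 min before testing, then placed in the centre of the illuminated white compartment of a two-part black/white box. Time spent exploring the white and black sides recorded; longer time in the white side read as anxiolytic effect. Model used for both potency and duration of action.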

[2] = target: T1, Cholecystokinin receptor type A (Rattus norvegicus, UniProt P30551); test: Displacement of [3H]CCK8 from rat pancreas CCK1 receptor at by liquid scintillation counting
T1 sequence (P30551 whole entry): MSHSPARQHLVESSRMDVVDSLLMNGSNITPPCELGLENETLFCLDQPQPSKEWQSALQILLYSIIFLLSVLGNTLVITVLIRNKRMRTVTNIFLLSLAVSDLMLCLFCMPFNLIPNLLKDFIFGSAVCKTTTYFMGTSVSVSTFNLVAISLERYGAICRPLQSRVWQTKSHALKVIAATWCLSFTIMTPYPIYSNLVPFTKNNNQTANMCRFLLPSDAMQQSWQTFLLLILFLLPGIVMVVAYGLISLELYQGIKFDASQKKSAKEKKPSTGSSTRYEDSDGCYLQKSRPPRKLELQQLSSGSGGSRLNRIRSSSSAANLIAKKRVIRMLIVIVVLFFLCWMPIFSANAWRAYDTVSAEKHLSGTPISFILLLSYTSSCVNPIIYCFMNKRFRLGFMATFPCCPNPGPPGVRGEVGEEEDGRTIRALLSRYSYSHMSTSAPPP
Procedure, shortened: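 Rat pancreas membranes incubated at 37 °C with [³H]-CCK8s at 0.2 nM; nonspecific binding defined with L-364,718. Bound and free ligand separated by filtration over GF/C filters, then counted by liquid scintillation. Ki calculated using Bmax and KD from separate saturation binding isotherms.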

[3] = Selectivity ratio of pKi for guinea pig brain CCK2 receptor to pKi for rat pancreas CCK1
Procedure, shortened: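 Radioligand displacement binding to guinea pig brain membranes (CCK2, incubated at 25 °C) and rat pancreas membranes (CCK1, incubated at 37 °C) with 0.2 nM [³H]-CCK8s. Non-specific binding was defined with L-365,260 (CCK2) or L-364,718 (CCK1). Bound ligand was separated by GF/C filtration and counted by liquid scintillation. Ki values were derived for each subtype, with KD and Bmax taken from separate saturation isotherms.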

[4] = Displacement of [3H]CCK8 from guinea pig brain CCK2 receptor by liquid scintillation counting; design: species or system Cavia porcellus
Procedure, shortened: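 Guinea pig brain membranes incubated at 25 °C with [³H]-CCK8s at 0.2 nM; nonspecific binding defined with L-365,260. Bound and free ligand separated by filtration over GF/C filters, then counted by liquid scintillation. Ki calculated using Bmax and KD from separate saturation binding isotherms.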

[5] = Solubility of the compound at pH 2.4; assay type: physicochemical; settings: buffer
[6] = Volume of distribution in rat administered as methocel suspension; assay type: ADME, organism-based; settings: in vivo
[7] = Clearance in rat administered as methocel suspension; assay type: ADME, organism-based; settings: in vivo
[8] = Half life in rat administered as methocel suspension; assay type: ADME, organism-based; settings: in vivo
[9] = Oral bioavailability in rat administered as methocel suspension; assay type: ADME, organism-based; settings: in vivo
[10] = system: Mus musculus; test: Anxiolytic activity in po dosed mouse assessed as duration of action of the compound measured after 60 mins post dose by black/white box test; assay type: functional; procedure, shortened: as §1

SMILES	Ki [2]	Ki selectivity ratio (CCK1 Ki / CCK2 Ki) [3]	pKi [4]	other results
O=C(Nc1ccccc1)N[C@@H]1C(=O)N(CC23CC4CC(CC(C4)C2)C3)c2ccccc2N(c2ccccc2)C1=O				ED50 [1]: 0.05 µg/kg
COc1ccc(NC(=O)NC2C(=O)N(CCC(C)C)c3ccccc3N(CCN3CCOCC3)C2=O)c(C)c1 (racemic)	6.61 µM	229	7.54	
CCN(CC)CCN1C(=O)C(NC(=O)Nc2ccccc2)C(=O)N(CC2CCCCC2)c2ccccc21 (racemic) [listing 1 of 2 here]	1.51 µM		8.99	
Cc1cccc(NC(=O)NC2C(=O)N(CCC(C)C)c3ccccc3N(CCN3CCOCC3)C2=O)c1 (racemic)	0.275 µM	372	9.11	
CC(C)CCN1C(=O)C(NC(=O)Nc2ccc(Br)cc2)C(=O)N(CCN2CCOCC2)c2ccccc21 (racemic)	1.07 µM	295	8.44	
CC(C)CCN1C(=O)C(NC(=O)Nc2ccc(F)cc2)C(=O)N(CCN2CCOCC2)c2ccccc21 (racemic)	1.45 µM	363	8.4	
CCOc1ccc(NC(=O)NC2C(=O)N(CCC(C)C)c3ccccc3N(CCN3CCOCC3)C2=O)cc1 (racemic)	> 10 µM	148	7.17	
Cc1cc(Br)ccc1NC(=O)NC1C(=O)N(CCC(C)C)c2ccccc2N(CCN2CCOCC2)C1=O (racemic)	0.537 µM	38	7.85	
CC(C)CCN1C(=O)C(NC(=O)Nc2ccccc2)C(=O)N(CCN2CCCCC2)c2ccccc21 (racemic)	2.04 µM	302	8.17	
CCN(CC)CCN1C(=O)C(NC(=O)Nc2ccccc2)C(=O)N(CCC(C)C)c2ccccc21 (racemic)	4.07 µM	2570	8.8	ED50 [1]: 0.0006 µg/kg
O=C(Nc1ccccc1)NC1C(=O)N(CCN2CCOCC2)c2ccccc2N(CC2CCCCC2)C1=O (racemic)	0.347 µM	126	8.56	
Cc1cccc(NC(=O)NC2C(=O)N(CCN3CCOCC3)c3ccccc3N(CC3CCCCC3)C2=O)c1 (racemic)	0.174 µM	316	9.26	
O=C(Nc1ccccc1)NC1C(=O)N(CCN2CCOCC2)c2cc(F)ccc2N(CC23CC4CC(CC(C4)C2)C3)C1=O (racemic) [listing 1 of 2 here]	2.63 µM		8.36	solubility [5]: 360 µg/mL (≈ 610 µM)
O=C(Nc1ccc(F)cc1)NC1C(=O)N(CCN2CCOCC2)c2ccccc2N(CC23CC4CC(CC(C4)C2)C3)C1=O (racemic) [listing 1 of 2 here]	1.41 µM		8.66	solubility ([5]; read-out: solubility): 20 µg/mL (≈ 33.9 µM)
O=C(Nc1ccccc1)NC1C(=O)N(CCN2CCCC2)c2ccccc2N(CC23CC4CC(CC(C4)C2)C3)C1=O (racemic)	9.55 µM	9120	8.98	
CN(C)CCCN1C(=O)C(NC(=O)Nc2ccccc2)C(=O)N(CC23CC4CC(CC(C4)C2)C3)c2ccccc21 (racemic)	20.4 µM	5620	8.44	
CCN(CC)CCN1C(=O)C(NC(=O)Nc2ccc(F)cc2)C(=O)N(CC23CC4CC(CC(C4)C2)C3)c2ccccc21 (racemic)	1.66 µM	851	8.71	
O=C(Nc1ccccc1)NC1C(=O)N(CCN2CCOCC2)c2ccccc2N(CC23CC4CC(CC(C4)C2)C3)C1=O (racemic)		3550		
O=C(Nc1ccccc1)NC1C(=O)N(CCN2CCOCC2)c2cc(F)ccc2N(CC23CC4CC(CC(C4)C2)C3)C1=O (single isomer, unassigned; (+)) [listing 1 of 2 here]	2.24 µM		7.31	
O=C(Nc1ccc(F)cc1)NC1C(=O)N(CCN2CCOCC2)c2ccccc2N(CC23CC4CC(CC(C4)C2)C3)C1=O (single isomer, unassigned; (+)) [listing 1 of 2 here]	2.57 µM		7.85	
O=C(Nc1ccc(F)cc1)NC1C(=O)N(CCN2CCOCC2)c2ccccc2N(CC23CC4CC(CC(C4)C2)C3)C1=O (single isomer, unassigned; (+)) [listing 2 of 2 here]		182		
O=C(Nc1ccccc1)NC1C(=O)N(CCN2CCOCC2)c2cc(F)ccc2N(CC23CC4CC(CC(C4)C2)C3)C1=O (single isomer, unassigned; (+)) [listing 2 of 2 here]		46		
O=C(Nc1ccccc1)NC1C(=O)N(CCN2CCOCC2)c2cc(F)ccc2N(CC23CC4CC(CC(C4)C2)C3)C1=O (single isomer, unassigned; (-)) [listing 1 of 2 here]	3.09 µM		8.52	Vd [6]: 2.2 L/kg; clearance [7]: 23 mL/min; half-life [8]: 1.1 h; solubility ([5]; read-out: solubility): 360 µg/mL (≈ 610 µM); ED50 [1]: 0.08 µg/kg; bioavailability [9]: 5%; Time [10]: 4 h
O=C(Nc1ccc(F)cc1)NC1C(=O)N(CCN2CCOCC2)c2ccccc2N(CC23CC4CC(CC(C4)C2)C3)C1=O (single isomer, unassigned; (-)) [listing 1 of 2 here]	1.02 µM		9.45	solubility [5]: 20 µg/mL (≈ 33.9 µM)
O=C(Nc1ccccc1)NC1C(=O)N(CCN2CCOCC2)c2cc(F)ccc2N(CC23CC4CC(CC(C4)C2)C3)C1=O (single isomer, unassigned; (-)) [listing 2 of 2 here]		1020		
CCN(CC)CCN1C(=O)C(NC(=O)Nc2ccccc2)C(=O)N(CC2CCCCC2)c2ccccc21 (single isomer, unassigned; isomer 1) [listing 2 of 2 here]		457		
CCN(CC)CCN1C(=O)C(NC(=O)Nc2ccccc2)C(=O)N(CC2CCCCC2)c2ccccc21 (stereo in doubt) [listing 1 of 2 here]	0.468 µM		9.4	
CCN(CC)CCN1C(=O)C(NC(=O)Nc2ccccc2)C(=O)N(CC2CCCCC2)c2ccccc21 (stereo in doubt) [listing 2 of 2 here]		1180		

Further lines, with some results ahead:

Ki [2]	Ki selectivity ratio (CCK1 Ki / CCK2 Ki) [3]	pKi [4]	SMILES	other results
1.02 µM	525	8.71	CC(C)CCN1C(=O)C(NC(=O)Nc2ccc(Cl)cc2)C(=O)N(CCN2CCOCC2)c2ccccc21 (racemic)	
1.48 µM	407	8.44	CC(C)CCN1C(=O)C(NC(=O)Nc2ccc(C(F)(F)F)cc2)C(=O)N(CCN2CCOCC2)c2ccccc21 (racemic)	
> 10 µM	78	6.89	CC(C)CCN1C(=O)C(NC(=O)Nc2ccccc2C(C)C)C(=O)N(CCN2CCOCC2)c2ccccc21 (racemic)	
5.13 µM	44	6.93	Cc1cccc(Cl)c1NC(=O)NC1C(=O)N(CCC(C)C)c2ccccc2N(CCN2CCOCC2)C1=O (racemic)	
5.13 µM	646	8.1	COc1ccc(NC(=O)NC2C(=O)N(CCC(C)C)c3ccccc3N(CCN3CCOCC3)C2=O)cc1 (racemic)	
17.4 µM	1550	7.95	COc1ccc(NC(=O)NC2C(=O)N(CCC(C)C)c3ccccc3N(CCN(C)C)C2=O)cc1 (racemic)	
	1480		CCN(CC)CCN1C(=O)C(NC(=O)Nc2ccccc2)C(=O)N(CC2CCCCC2)c2ccccc21 (racemic) [listing 2 of 2 here]	
	646		O=C(Nc1ccc(F)cc1)NC1C(=O)N(CCN2CCOCC2)c2ccccc2N(CC23CC4CC(CC(C4)C2)C3)C1=O (racemic) [listing 2 of 2 here]	
	603		O=C(Nc1ccccc1)NC1C(=O)N(CCN2CCOCC2)c2cc(F)ccc2N(CC23CC4CC(CC(C4)C2)C3)C1=O (racemic) [listing 2 of 2 here]	
	2880		O=C(Nc1ccc(F)cc1)NC1C(=O)N(CCN2CCOCC2)c2ccccc2N(CC23CC4CC(CC(C4)C2)C3)C1=O (single isomer, unassigned; (-)) [listing 2 of 2 here]	
	8910		O=C(Nc1ccccc1)NC1C(=O)N(CCN2CCOCC2)c2ccccc2N(CC23CC4CC(CC(C4)C2)C3)C1=O (single isomer, unassigned; (-))	
2.69 µM		8.23	CCN(CC)CCN1C(=O)C(NC(=O)Nc2ccccc2)C(=O)N(CC2CCCCC2)c2ccccc21 (single isomer, unassigned; isomer 1) [listing 1 of 2 here]	
1.58 µM		8.03	O=C(Nc1ccccc1)NC1C(=O)N(CCN2CCOCC2)c2ccccc2N(CC23CC4CC(CC(C4)C2)C3)C1=O (stereo in doubt; 55) [listing 1 of 2 here]	
	170		O=C(Nc1ccccc1)NC1C(=O)N(CCN2CCOCC2)c2ccccc2N(CC23CC4CC(CC(C4)C2)C3)C1=O (stereo in doubt; 55) [listing 2 of 2 here]	

From ChEMBL document CHEMBL1806366, “Synthesis and structure-activity relationship of new 1,5-dialkyl-1,5-benzodiazepines as cholecystokinin-2 receptor antagonists” (Bioorg Med Chem, 2011)
